Experimental data as given in ChEMBL document CHEMBL1799964, “Synthesis of novel vitamin K2 analogues with modification at the ω-terminal position and their biological evaluation as potent steroid and xenobiotic receptor (SXR) agonists” (J Med Chem, 2011).

Experiments:
[1] = target: T1, Nuclear receptor subfamily 1 group I member 2 (Homo sapiens, UniProt O75469); assay: Agonist activity at human SXR transfected in human HepG2 cells coexpressing GAL4 assessed as activation of receptor-mediated CYP3A4 gene transcription at 1 X 10^-6 M after 48 hrs by luciferase reporter gene assay; conditions: hepg2, 48 h, 1 µM
T1 sequence (O75469 whole entry): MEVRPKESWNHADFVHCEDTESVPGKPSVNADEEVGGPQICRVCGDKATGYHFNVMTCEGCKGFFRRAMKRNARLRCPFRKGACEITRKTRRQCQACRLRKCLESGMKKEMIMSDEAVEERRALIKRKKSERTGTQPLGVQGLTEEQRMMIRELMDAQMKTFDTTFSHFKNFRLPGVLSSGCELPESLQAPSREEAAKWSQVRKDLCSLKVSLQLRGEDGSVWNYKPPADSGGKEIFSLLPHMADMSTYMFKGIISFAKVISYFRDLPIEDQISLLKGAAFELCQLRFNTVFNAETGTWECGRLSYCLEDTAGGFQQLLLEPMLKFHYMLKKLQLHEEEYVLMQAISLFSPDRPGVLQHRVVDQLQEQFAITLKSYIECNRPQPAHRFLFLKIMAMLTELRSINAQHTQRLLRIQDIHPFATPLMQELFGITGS

[2] = tested on: Homo sapiens; assay: Drug level in osteoporotic patient at 45 […] administered daily; format: ADME, organism-based; conditions: in vivo, read-out: Drug uptake
[3] = target: T1, Nuclear receptor subfamily 1 group I member 2; assay: Binding affinity to human SXR transfected in human HepG2 cells coexpressing GAL4 assessed as transcriptional activation at 5 X 10^-6 M after 48 hrs by luciferase reporter gene assay; format: cell-based; conditions: hepg2, 48 h, 5 µM
Procedure, shortened: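 HepG2 cells (2 x 10⁵/well) transfected by Lipofectamine with pM-SXR (0.1 μg), pGVP2-GAL2 luciferase reporter (1.0 μg) and pRL-CMV (0.05 μg). Mean ± SD of three independent experiments; Student's t test.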

Row | Activity [1] | concentration [2] [nM] | Activity [3] | Structure (SMILES)
1 | Active | 1000 | Active | CC(C)=CCC/C(C)=C/CC/C(C)=C/CC/C(C)=C/CC1=C(C)C(=O)c2ccccc2C1=O [MENATETRENONE]
2 | Active | – | Not Active | CC1=C(C/C=C(\C)CC/C=C(\C)CC/C=C(\C)CO)C(=O)c2ccccc2C1=O
3 | Active | – | Active | CC(C)=CCC/C(C)=C/CC/C(C)=C/CC1=C(C)C(=O)c2ccccc2C1=O
4 | – | – | Active | CO[C@H]1/C=C/O[C@@]2(C)Oc3c(C)c(O)c4c(O)c(c(/C=N/N5CCN(C)CC5)c(O)c4c3C2=O)NC(=O)/C(C)=C\C=C\[C@H](C)[C@H](O)[C@@H](C)[C@@H](O)[C@@H](C)[C@H](OC(C)=O)[C@@H]1C [RIFAMPIN]
5 | Active | – | Active | CC(C)=CCC1=C(C)C(=O)c2ccccc2C1=O
6 | Active | – | Not Active | CC1=C(C/C=C(\C)CC/C=C(\C)CC/C=C(\C)CC/C=C(\C)CO)C(=O)c2ccccc2C1=O
7 | Active | – | Active | CC1=C(C/C=C(\C)CC/C=C(\C)Cc2ccccc2)C(=O)c2ccccc2C1=O
8 | Active | – | Not Active | CC1=C(C/C=C(\C)CC/C=C(\C)CO)C(=O)c2ccccc2C1=O
9 | Active | – | Active | CC1=C(C/C=C(\C)CC/C=C(\C)CC/C=C(\C)Cc2ccccc2)C(=O)c2ccccc2C1=O
10 | – | – | Active | CC(C)=CCC/C(C)=C/CC1=C(C)C(=O)c2ccccc2C1=O [MENAQUINONE-2]
